Hits are enriched below; roughly 3.5% of the tested compounds scored in any of these assays.
RGS4 pot: potentiators or activators of RGS4; HEK293 M3R/inducible RGS4, carbachol calcium flux Fluo4; hits give low values; B-score at 10 µM; 0.92% of 310,000 active; AID 463111;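 active means B-score of the integrated calcium signal more than 4 SD below the library mean, with starting fluorescence not abnormally high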;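 further: negative B-score means reduced calcium response which marks RGS4 activation or potentiation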
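System – HEK293 FlpIn-TREx cells, stable M3R, doxycycline-inducible RGS4 · Reagent – ECmax carbachol challenge · Times – compound preincubation 20 min at room temperature before agonist · Technique – Fluo4 fluorescence kinetic imaging of calcium · Measure – B score of integrated Fluo4 ratio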
MrgX1 ag: human MrgX1 receptor agonism, primary screen; Q96LB2; MrgX1-HEK293 cells, Fluo-4 calcium fluorescence, agonist mode; hits give high values; B-score at 10 µM; 0.44% of 310,000 active; AID 588627;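 active means calcium response B-score plate-corrected fluorescence ratio at least 3 library SD, with starting fluorescence B-score inside 5 SD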
Target sequence (Q96LB2 whole entry, looked up): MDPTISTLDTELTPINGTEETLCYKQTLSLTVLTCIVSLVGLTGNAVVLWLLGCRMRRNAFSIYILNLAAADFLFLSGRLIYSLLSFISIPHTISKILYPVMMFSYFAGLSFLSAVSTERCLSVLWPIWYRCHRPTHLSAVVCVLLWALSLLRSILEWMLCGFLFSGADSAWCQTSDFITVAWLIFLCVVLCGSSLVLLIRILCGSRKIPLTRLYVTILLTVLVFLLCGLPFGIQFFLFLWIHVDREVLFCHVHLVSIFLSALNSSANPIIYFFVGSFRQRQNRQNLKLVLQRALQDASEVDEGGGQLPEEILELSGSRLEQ
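System – MrgX1-expressing HEK293 cells · Incubation – cells plated overnight, dye loaded 0.5 h 37 °C, 0.5 h room temperature · Technique – kinetic Fluo-4 NW fluorescence of intracellular calcium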
MrgX1 antag: human MrgX1 receptor antagonism, primary screen; MRGX1-HEK293 calcium flux, Fluo-4, BAM8-22 antagonism; hits give low values; B-score at 10 µM; Q96LB2; AID 588676; 1.3% of 310,000 active;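 active means calcium-response B-score plate-corrected more than 3 library SD below zero, starting fluorescence within 5 deviations, no agonist response on first addition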;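 further: peak minus trough fluorescence over baseline after final BAM8-22 challenge near maximal dose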
MrgX1 PAM: allosterically activates human MrgX1 receptor signaling | Q96LB2 | MrgX1-HEK293, Fluo-4 calcium flux, FDSS; hits give high values | B-score at 10 µM | 0.63% of 310,000 active | AID 588675;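 active means plate-corrected calcium response at least 3 library SD above typical, normal starting fluorescence, not activating the receptor alone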;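 further: compound read alongside a low EC10 to EC30 dose of BAM8-22 agonist; peak minus trough fluorescence over baseline measured at the second addition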
RGS4 block: human RGS4 inhibition. P49798. HEK293 M3R/RGS4 inducible, Fluo-4 calcium flux; hits give high values; triggered by carbachol at its EC20. B-score at 10 µM. 0.45% of 310,000 active. AID 463165;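 active means B-score, a plate-corrected calcium signal, over three deviations above library mean, with baseline fluorescence within five deviations of library mean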;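 further: RGS4 expression induced by doxycycline in cells with stable M3 receptor; B-score is computed from the integrated fluorescence ratio over baseline after carbachol; higher B-score means a larger calcium signal and so more RGS4 inhibition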
Target sequence (P49798 whole entry, looked up): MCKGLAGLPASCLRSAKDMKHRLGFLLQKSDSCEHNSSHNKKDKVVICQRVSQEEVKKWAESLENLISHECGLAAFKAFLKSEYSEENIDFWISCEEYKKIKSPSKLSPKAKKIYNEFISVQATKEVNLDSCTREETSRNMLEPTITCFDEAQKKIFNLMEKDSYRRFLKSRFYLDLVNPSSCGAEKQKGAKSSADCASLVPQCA
Active calls of the source: *; i = inactive; nt = no result given.

SMILES | RGS4 pot | MrgX1 ag | MrgX1 antag | MrgX1 PAM | RGS4 block
Nc1cc(C(=O)O)c(N)c2c1C(=O)c1ccccc1C2=O | i | i | -5.7* | i | i
CN(C)S(=O)(=O)N(CC(=O)NCCSCc1ccc(Cl)cc1)c1ccccc1 | i | i | -7.8* | i | i
Cc1cc(N/N=C/c2cccc(Cl)c2)nc(NCc2ccccc2)n1 | -7.7* | i | i | i | i
CCCCOC(=O)n1c(SCC(=O)N(CC)CC)nc2ccccc21 | i | i | i | i | i
NC(=O)c1nsc(C(=O)N(c2cccc(F)c2)C(C(=O)NCC2CCCO2)c2c[nH]c3ccccc23)c1N (centres undefined) | i | i | i | i | i
OCCCCNCc1ccc(OCc2ccc(Cl)cc2)cc1 | -7.3* | i | i | i | i
CCCOc1ccc(N2C(=O)CC(N(CCOC34CC5CC(CC(C5)C3)C4)C(C)=O)C2=O)cc1 (centres undefined) | i | i | i | i | i
O=S(=O)(c1ccc(Br)cc1)N1CCN(Cc2ccco2)CC1 | i | i | i | i | i
O=S(=O)(c1cccc(-c2csc(N/N=C/c3ccco3)n2)c1)N1CCOCC1 | -8.6* | i | i | i | i
N=C1/C(=C\c2ccc(OC(=O)c3ccco3)cc2)C(=O)N=C2SC(N3CCCCC3)=NN12 | i | i | i | i | i
O=C(N/N=C/c1cccc(OC(=O)c2ccccc2Cl)c1)c1cccnc1 | -7.7* | i | i | i | i
COc1cc(NC(=O)CN(C)C2CCCCC2)c(C)cc1[N+](=O)[O-] | i | i | -5.2* | i | i
C#CCN1C(=O)S/C(=C\c2ccc(-c3ccc(C(=O)O)cc3C)o2)C1=O | i | i | i | 8.1* | i
Cc1cccc(C)c1-n1cccc1/C=C1\SC(=S)N(c2cccc(C(=O)O)c2)C1=O | -7.6* | i | i | i | i
COc1cccc(C(=O)C2CCCN(CC3=Cc4cc(OC)ccc4OC3)C2)c1 (centres undefined) | -7* | i | i | i | i
CCc1noc(C)c1C(=O)Nc1nnc(CC(C)C)s1 | i | i | i | i | i
CCOC(=O)/C(C#N)=C(C)/C=C1\Sc2ccccc2N1CC | i | i | -5.4* | i | i
CCOC(=O)c1ccc(CC(=O)c2ccc(O)cc2O)o1 | i | i | i | i | i
O=c1cc(/N=C/c2coc3cc(Br)ccc3c2=O)[nH]c(=S)[nH]1 | i | i | i | i | i
O=C1CC2(CCN(C(=O)c3cccc([N+](=O)[O-])c3)CC2)Oc2ccccc21 | i | i | i | i | i
O=[N+]([O-])c1ccc(-c2csc(N3CCCCCC3)n2)cc1 | i | i | i | 9.1* | i
Cc1ccc(SCC(=O)Nc2ccc(N3CCN(C)CC3)c(F)c2)c(C)c1 | -7.6* | i | i | i | i
CC(NC(=O)c1cccc(S(=O)(=O)N2CCN(Cc3ccccc3)CC2)c1)c1ccc(Br)cc1 (centres undefined) | i | i | i | i | i
CC(=O)Nc1ccc(NS(=O)(=O)c2c(Cl)cccc2Cl)cc1 | i | i | i | i | i
COc1ccc2nc(C)cc(Nc3ccc(C)cc3)c2c1 | i | i | i | i | i
SMILES | RGS4 pot | MrgX1 ag | MrgX1 antag | MrgX1 PAM | RGS4 block
COc1ccc(Oc2cc(NN3CCCCC3)c([N+](=O)[O-])cc2[N+](=O)[O-])cc1OC | -8.2* | i | i | i | i
Nc1c(C(=O)C2CC2)sc2nc(-c3ccccc3)cc(C(F)(F)F)c12 | -9.3* | i | i | i | i
Cc1ccccc1NC(=O)Cc1nc(COC(=O)CNS(=O)(=O)c2cccc(Br)c2)cs1 | i | i | i | i | i
CN(C)S(=O)(=O)c1cccc(C(=O)OCC(=O)Nc2sccc2C(N)=O)c1 | i | i | -5* | i | i
COC(=O)C(=Cc1ccccc1[N+](=O)[O-])C(=O)OC | i | 50* | i | i | i
CCOC(=O)C1CCN(c2cc3c(cc2NC(=O)c2ccccc2OCC)n(C)c(=O)n3C)CC1 | -7.8* | i | i | i | i
Cc1ccc(S(=O)(=O)c2cc3c(=O)n4ccccc4nc3n(CCc3ccccc3)c2=N)cc1 | -7.2* | i | i | i | i
CC(C)c1ccccc1NC(=O)COC(=O)c1cccnc1 | i | i | i | i | i
CCn1ccnc1CN(C)Cc1nc(Cc2cccc(C(F)(F)F)c2)no1 | i | i | i | i | i
COc1ccc(CN(C(=O)c2cc3ccccc3oc2=O)C2CCCC2)cc1 | i | i | -5* | i | i
CC(Oc1ccc(Cl)cc1Cl)c1nc(-c2ccc(NC(=O)c3ccco3)cc2)no1 (centres undefined) | i | i | -5* | i | i
O=C(Cc1cn(Cc2cccc(Cl)c2)c2ccccc12)N1CCCCCC1 | -7.2* | i | i | i | i
CN(C)CCC(=O)C(Cc1ccccc1)c1ccccc1 (centres undefined) | i | i | i | i | i
CC(C)(C)c1cc(CCC(=O)NNC(=S)NC(=O)c2ccccc2)cc(C(C)(C)C)c1O | i | 50* | i | i | i
CCOC(=O)c1cnc(Nc2nc3ccccc3o2)nc1CSc1ncccn1 | i | i | -5.6* | i | i
Cc1cccc(N(C)S(=O)(=O)c2c(C)[nH]c(C)c2C(=O)N2CCCC2)c1 | i | i | i | i | i
O=c1[nH]c(=O)n(Cc2ccco2)c2c1C(C(F)(F)F)(C(F)(F)F)N=C(Cc1ccccc1)N2 | i | i | i | i | i
CCn1cc(C(=O)O)c(=O)c2cc(F)c(N/N=C/c3ccccc3[N+](=O)[O-])cc21 | -9.4* | i | i | i | i
CC(=O)Nc1cccc(NC(=S)Nc2cccc(Cl)c2C)c1 | i | i | i | i | i
Cc1ccc(NC(=O)c2cccc(Oc3ccc([N+](=O)[O-])cc3)c2)c(C(=O)O)c1 | i | i | i | i | i
CCN(CC)CCn1c(=S)[nH]c2cc(C(=O)NCc3ccccc3Cl)ccc2c1=O | i | i | i | i | i
CCCCn1c(N)c(N(CC(C)C)C(=O)c2cccc(-n3cnnn3)c2)c(=O)[nH]c1=O | i | i | i | i | i

Screens: PubChem BioAssay, Johns Hopkins Ion Channel Center
